Screening data deposited in PubChem by Johns Hopkins Ion Channel Center.
Shown are actives, neighbours in structure and some others; about 2.9% of the full set was active somewhere.
TRPC6 inh: mouse TRPC6 channel inhibitors, primary screen, cell-based, HEK293, membrane potential dye. Short transient receptor potential channel 6 (Mus musculus), Q61143. ACh-evoked depolarization; hits give low values. hit rate 1.1% among 310,000. B-score at 10 µM;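 active = B-score under library mean minus 3 SD, initial fluorescence not abnormally high, positive integrated signal ratio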;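 also: B-score derived from integrated fluorescence ratio over the kinetic read; more negative B-score means stronger inhibition of depolarization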
TRPC4 agonist: activators of mouse TRPC4 channel, primary screen, Fluo4 calcium, HEK293 TRPC4beta/mu-opioid cells; Short transient receptor potential channel 4 (Mus musculus), Q9QUQ5; Fluo4 calcium fluorescence; hits give high values; B-score at 10 µM; hit rate 0.49% among 310,000;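 active = B-score above 5 SD of library B-scores, and initial fluorescence ratio not above library mean plus 5 SD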;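 also: positive B-score marks a calcium rise read as TRPC4 activation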
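Technique: kinetic Fluo4 calcium fluorescence; Test system: TRPC4beta and mu-opioid receptor HEK293 stable cells; Measure: B-scored integrated calcium fluorescence ratio; Benchmarks: low control buffer alone, high control maximal DAMGO; Schedule: 45 min room-temperature Fluo4 loading, 110 s read.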
TRPC4 potent: positive allosteric modulators of TRPC4, primary screen, cell-based, mouse TRPC4beta, HEK293 mu-opioid, Fluo-4 calcium; Short transient receptor potential channel 4 (Mus musculus), Q9QUQ5; DAMGO EC20, Fluo-4 Ca2+ flux; hits give high values; B-score at 10 µM; hit rate 0.42% among 310,000;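 active = B-score of calcium response area above 5 SD of library B-scores, with initial fluorescence ratio within 5 SD of library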;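 also: B-score of integrated fluorescence ratio over time as area under calcium response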
TRPC6 activator: mouse TRPC6 channel activators, primary screen, cell-based, HEK293, membrane potential dye; hit rate 0.13% among 310,000; HEK293-TRPC6 membrane potential dye fluorescence; hits give high values; B-score at 10 µM; Short transient receptor potential channel 6 (Mus musculus), Q61143; AID 2550, 2010;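 active = B-score of the integrated fluorescence ratio above library mean plus 3 SD, and starting fluorescence ratio within library mean plus 5 SD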;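 also: higher score means more depolarization so channel activation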
TRPC4 block: inhibitors of mouse TRPC4 channel, primary screen, Fluo4 calcium, HEK293 TRPC4beta/mu-opioid cells | Short transient receptor potential channel 4 (Mus musculus), Q9QUQ5 | DAMGO-evoked Fluo4 calcium flux; hits give low values | B-score at 10 µM | hit rate 0.39% among 300,000 | AID 2247, 2010;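 active = B-score over 3 SD under the library average, no early fluorescence shift, positive overall ratio signal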
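Test system – stable TRPC4beta/mu-opioid receptor HEK293 cells · Probe or stimulus – DAMGO, a submaximal dose followed by a maximal one · Dosing – one concentration per compound · Signal – Fluo4 calcium fluorescence by kinetic imaging, 5 s 1 Hz baseline · Evaluation – per-well B score of integrated baseline-normalized Fluo4 ratio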
Kir21 inh: inhibitors of mouse Kir2.1 inward-rectifier potassium channel; Inward rectifier potassium channel 2 (Mus musculus), P35561; HEK293-Kir2.1, FluxOR thallium flux fluorescence; hits give low values; B-score at 10 µM; hit rate 0.85% among 310,000;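 active = fluorescence ratio B-score at or below minus 3 SD of library scores, with starting-brightness B-score within 2 SD, cut at about -4.2 in these data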;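 also: channel flux triggered by added potassium and thallium sulfate stimulus; B-score of peak minus minimum fluorescence over baseline after thallium stimulus; more negative B-score means stronger Kir2.1 block with less thallium influx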
Target sequence (P35561 whole entry, looked up): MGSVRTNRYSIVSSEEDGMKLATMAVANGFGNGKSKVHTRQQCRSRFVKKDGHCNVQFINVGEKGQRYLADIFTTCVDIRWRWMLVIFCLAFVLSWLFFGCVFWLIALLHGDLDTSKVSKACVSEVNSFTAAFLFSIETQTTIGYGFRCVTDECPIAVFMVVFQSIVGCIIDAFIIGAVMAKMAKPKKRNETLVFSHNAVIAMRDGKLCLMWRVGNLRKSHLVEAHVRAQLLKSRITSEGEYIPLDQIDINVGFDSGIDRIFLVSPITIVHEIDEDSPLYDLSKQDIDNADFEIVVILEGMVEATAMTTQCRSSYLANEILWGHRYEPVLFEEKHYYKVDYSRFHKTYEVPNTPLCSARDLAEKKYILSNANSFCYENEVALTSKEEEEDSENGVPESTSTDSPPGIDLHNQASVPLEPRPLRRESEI
TRPC4 sel inh 2: mouse TRPC4 off-target activity of TRPC6 inhibitors, second screen. shares compounds with TRPC6 inh. HEK293 TRPC4/MOR, membrane potential dye fluorescence; channel activated by saturating DAMGO dose. inhibition, % at 10 µM. hit rate 42% among 920;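 active = compounds whose fluorescence signal differed from control wells by over 3 SD, either direction, in both duplicate plates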
TRPC4 spec: mouse TRPC4 modulation by TRPC6 hits, confirmation, selectivity assay for TRPC6 inhibitor project, cell-based, HEK293 TRPC4/mu-opioid, membrane potential dye; shares compounds with TRPC6 inh; membrane potential fluorescence; activity change, negative = inhibition, % at 10 µM; hit rate 61% among 920; AID 2777, 2010;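 active = rise or fall in signal beyond 3 SD of buffer-only wells in both replicate plates, either sign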;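 also: integrated kinetic ratio of fluorescence range over baseline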
HEK293 MPD ctr 2-1: nonspecific membrane potential effects, parental HEK293, confirmation, counter-screen for TRPC6 inhibitor project, cell-based, second counter screen | shares compounds with TRPC6 inh | parental HEK293 membrane potential dye fluorescence; maximal acetylcholine challenge after compound addition | signal change vs control, % at 10 µM | hit rate 31% among 920 | AID 2779, 2010;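 active = membrane potential signal moving either way by over 3 SD of the maximum-effect control, in both duplicate plates, meaning non-specific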
HEK293 MPD ctr-1: membrane potential modulation in parental HEK293, confirmation, counter-screen for TRPC6 inhibitor project, cell-based. shares compounds with TRPC6 inh. parental HEK293 membrane potential dye fluorescence. membrane potential signal change, % at 10 µM. hit rate 60% among 920. AID 2780, 2010;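 active = membrane potential signal shifting up or down by more than 3 SD of buffer-only wells, on both duplicate plates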
HEK293 MPD ctr-2: parental HEK293 membrane potential modulation, confirmation, counter-screen for TRPC6 modulator project, cell-based; membrane potential signal change, % at 10 µM; hit rate 51% among 2,400; membrane potential dye fluorescence; shares compounds with TRPC6 inh;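 active = membrane potential signal moves up or down beyond 5 SD from buffer-only wells, on both duplicate plates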
HEK293 MPD ctr 2-2: second counter-screen for TRPC6 modulators: effect in parental HEK293 cells | shares compounds with TRPC6 inh | membrane potential dye fluorescence; after compound, maximal acetylcholine stimulation | inhibition, % at 10 µM | hit rate 14% among 2,400;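 active = membrane potential signal drops by more than 5 SD from the mean control signal, in both duplicate plates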;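 also: plate controls were acetylcholine ECmax control wells for no effect and buffer only wells for full effect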
TRPC4/MOR mod: TRPC4 modulation by TRPC6 hit compounds, confirmation, selectivity assay for TRPC6 modulator project, cell-based, HEK293 TRPC4/mu-opioid, membrane potential dye, mouse | shares compounds with TRPC6 inh | membrane potential fluorescence | percent change from control (negative = decrease, positive = increase), % at 10 µM | hit rate 69% among 2,400 | AID 488927, 2010;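 active = membrane potential signal moved up or down beyond 5 SD of buffer control wells, in both duplicate plates, actives on both sides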;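 also: plate controls were assay buffer wells for no effect and DAMGO maximal-effect wells for full effect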
TRPC4 ctr inh 2: mouse TRPC4 off-target activity of TRPC6 modulators, second screen; shares compounds with TRPC6 inh; HEK293 TRPC4/mu-opioid, membrane potential dye fluorescence; stimulated with maximal-effect DAMGO; hit rate 55% among 2,400; inhibition, % at 10 µM; AID 488928;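 active = drop in membrane potential signal beyond 5 SD of the control wells in both duplicate plates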;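 also: TRPC4 counter screen for TRPC6 hits run under conditions tuned for TRPC6 not TRPC4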
TRPC6 inh conf: mouse TRPC6 channel inhibitors, confirmation, HEK293 cells, membrane potential dye, duplicate; shares compounds with TRPC6 inh; ACh-evoked depolarization; inhibition, % at 10 µM; AID 488960, 2010; hit rate 43% among 3,300;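 active = fluorescence ratio falls more than 5 SD below the full-stimulation control mean, in both duplicate runs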;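 also: integrated fluorescence ratio of peak minus minimum over baseline after agonist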
TRPC6 act confirm: mouse TRPC6 channel activators, confirmation, HEK293 cells, membrane potential dye, duplicate. shares compounds with TRPC6 inh. HEK293-TRPC6 membrane potential dye fluorescence, FDSS. activation, % at 10 µM. hit rate 11% among 2,800. AID 488961, 2010;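 active = ratio signal rise beyond 5 SD above unstimulated control wells' mean, seen in both duplicate runs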;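 also: plate controls were buffer EC0 wells for no effect and acetylcholine ECmax response for full effect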
Numbers without * were called inactive; i = inactive; · = no result given.

SMILES	TRPC6 inh	TRPC4 agonist	TRPC4 potent	TRPC6 activator	TRPC4 block	Kir21 inh	HEK293 MPD ctr-2	HEK293 MPD ctr 2-2	TRPC4/MOR mod	TRPC4 ctr inh 2	TRPC6 inh conf	TRPC6 act confirm	others
CN(C)c1cc(NC(=O)CN2CCCC2)c2ccccc2n1	-7.16*	i	i	i	i	1.15	·	·	·	·	i	i	TRPC4 sel inh 2=65.5%*;TRPC4 spec=-19.5%*;HEK293 MPD ctr 2-1=i;HEK293 MPD ctr-1=-323.5%*
COc1cccc2c3c(c(C)nc12)CC(C)O3 (stereo not drawn)	-6.15*	i	i	i	i	-0.96	-145.5%*	i	-17.5%*	41.0%*	i	i
COc1ccc(-n2c(-c3ccccc3)c[n+]3c2CCC3)cc1	-5.42*	i	i	i	i	0.07	-104.0%*	i	-17.5%*	i	39.5%*	i
Oc1c(C(Nc2ccccn2)c2ccccn2)ccc2cccnc12 (stereo not drawn)	-6.17*	i	i	i	i	0.91	i	i	9.5%*	i	39.5%*	i
O=C(Nc1cccc(C(F)(F)F)c1)c1cccc(NS(=O)(=O)c2ccc(Br)c(C(=O)O)c2)c1	i	i	i	i	i	1.37	·	·	·	·	·	·
CCC(C)(C)NC(=O)C(Sc1ccccc1)c1ccccc1 (stereo not drawn)	i	i	i	i	i	0.02	·	·	·	·	·	·
Cc1cc(C(=O)CSc2nnc(NCc3ccccc3)s2)c(C)n1C	i	i	i	i	i	-1.55	·	·	·	·	·	·
O=C(c1ccc2oc(CCc3ccccc3)nc2c1)N1CCC(O)CC1	i	i	i	i	i	-0.08	·	·	·	·	·	·
O=C1c2ccccc2-c2onc3c(N4CCN(CCO)CC4)cc(N4CCN(C(=O)c5ccco5)CC4)c1c23	-7*	i	i	i	i	0.02	·	·	·	·	i	i	TRPC4 sel inh 2=i;TRPC4 spec=-46.6%*;HEK293 MPD ctr 2-1=i;HEK293 MPD ctr-1=-608.5%*
CN1CCN(c2nc3c(c(=O)[nH]c(=O)n3C)n2CCCSc2nnnn2-c2ccccc2)CC1	-6.53*	i	i	i	i	-1.11	-212.0%*	i	-28.5%*	i	i	i
CCOC(=O)c1c[nH]c2c3c(ccc2c1=O)CCCC3	i	i	i	i	i	-0.05	·	·	·	·	·	·
COc1ccc2c(c1)C(C)=CC(C)(C)N2S(=O)(=O)c1ccc(NC(C)=O)cc1	i	i	i	13.8*	i	3.43	i	i	10.5%*	i	i	i
O=C(NC1CCCCC1)N1CCCC(c2nc(-c3cccs3)no2)C1 (stereo not drawn)	i	i	i	i	i	1.23	·	·	·	·	·	·
O=c1cc(C(F)(F)F)[nH]c2c(C(F)(F)F)cccc12	-10.2*	i	i	i	i	-0.73	·	·	·	·	82.8%*	·	TRPC4 sel inh 2=66.5%*;TRPC4 spec=58.0%*;HEK293 MPD ctr 2-1=i;HEK293 MPD ctr-1=32.1%*
CC(C)CCN1C(=O)CCC1(C)C(=O)NC1CCCCCC1 (stereo not drawn)	-5.81*	i	i	i	i	0.89	128.5%*	i	26.0%*	i	i	·
CC(=O)O[C@]1(C(C)=O)CC[C@H]2[C@@H]3C=CC4=CC(=O)C=C[C@]4(C)[C@H]3CC[C@@]21C	i	i	i	i	i	1.22	·	·	·	·	·	·
CCn1nccc1C(=O)Nc1nc2ccccc2n1CCN1CCCCC1	-6.85*	i	i	i	i	-2.23	·	·	·	·	i	i	TRPC4 sel inh 2=67.5%*;TRPC4 spec=-10.6%*;HEK293 MPD ctr 2-1=i;HEK293 MPD ctr-1=i
CCCCN1C=CC(=C2N=c3cccc([N+](=O)[O-])c3=N2)C=C1	-5.61*	i	i	i	i	1.67	-132.5%*	78.0%*	-20.0%*	49.0%*	58.5%*	i
O=C(c1ccc(F)cc1)N1CCCC(C(=O)N2CCc3ccccc3C2)C1 (stereo not drawn)	i	i	i	i	i	-1.79	·	·	·	·	·	·
CCOC(=O)N1CCN(C(=S)NC(=O)C23CC4CC(CC(C4)C2)C3)CC1	-5.02*	i	i	i	i	-0.28	i	i	i	i	i	i
O=C(CCOc1ccccc1)OCC(=O)c1cc2ccccc2o1	-9.29*	i	i	i	i	0.43	·	·	·	·	i	i	TRPC4 sel inh 2=i;TRPC4 spec=i;HEK293 MPD ctr 2-1=i;HEK293 MPD ctr-1=i
CCc1nn2c(=O)cc(CSCC(=O)Nc3ccccc3Cl)nc2s1	i	i	i	i	i	-0.47	·	·	·	·	·	·
